# Compound activity: PubChem BioAssay, Johns Hopkins Ion Channel Center
# The list is not random: actives were taken first. Their share in the collection is about 3.7%.
# hERG protect = shields human hERG channel from block by proarrhythmic agents. CHO-hERG, FluxOR thallium flux, dofetilide IC70 present. activation (rescue from dofetilide block), less the hit threshold, % at 10 µM. 310,000 tested, 0.51% active. AID 1511;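 active means activation above the mean of controls blocked by dofetilide plus 5 SD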;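 further: thallium influx through hERG after potassium depolarization seen as dye fluorescence rise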
# KCNK3 inh = human KCNK3 channel inhibition, primary screen | B-score at 10 µM | O14649 | 340,000 tested, 0.84% active | CHO-KCNK3 thallium flux, FluxOR fluorescence; hits give low values;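 active means B-score under library mean minus 4 SD, starting fluorescence ratio at most library mean plus 5 SD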;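 further: more negative B-score means stronger inhibition of thallium flux through KCNK3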
# KCNQ1 pot = human KCNQ1 channel potentiation or activation; CHO-K1 KCNQ1, thallium flux FluxOR fluorescence; hits give high values; B-score at 10 µM; 310,000 tested, 0.35% active; AID 2648;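 active means fluorescence ratio B-score, a plate-corrected score, at least three library SD, with initial intensity B-score within 5 SD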
# Target sequence (P51787 whole entry, looked up): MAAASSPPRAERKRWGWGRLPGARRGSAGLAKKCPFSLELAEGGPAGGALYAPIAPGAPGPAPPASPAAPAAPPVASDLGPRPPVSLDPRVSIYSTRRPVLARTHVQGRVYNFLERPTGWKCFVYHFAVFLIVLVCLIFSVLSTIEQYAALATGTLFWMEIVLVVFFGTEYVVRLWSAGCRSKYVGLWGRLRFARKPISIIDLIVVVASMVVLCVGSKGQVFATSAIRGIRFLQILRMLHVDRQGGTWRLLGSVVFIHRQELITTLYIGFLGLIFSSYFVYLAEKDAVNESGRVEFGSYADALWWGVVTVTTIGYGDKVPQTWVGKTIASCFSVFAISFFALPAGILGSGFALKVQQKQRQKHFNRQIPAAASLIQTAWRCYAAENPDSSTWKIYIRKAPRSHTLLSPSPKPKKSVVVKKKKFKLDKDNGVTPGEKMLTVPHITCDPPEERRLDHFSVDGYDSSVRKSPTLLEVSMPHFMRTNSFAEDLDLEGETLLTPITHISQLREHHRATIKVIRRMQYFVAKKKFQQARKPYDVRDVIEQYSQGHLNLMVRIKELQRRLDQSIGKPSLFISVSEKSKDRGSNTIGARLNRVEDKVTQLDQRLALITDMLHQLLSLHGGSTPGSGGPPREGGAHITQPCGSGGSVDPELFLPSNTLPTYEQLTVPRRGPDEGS
#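 Test system: CHO-K1 cells stably expressing KCNQ1 / Medium: assay buffer / Also added: depolarizing K+/Tl+ stimulus, K2SO4 and Tl2SO4 each 12.5 mM in 5x stock / Incubation: 90 min dye loading and 20 min compound exposure, both at room temperature / Signal: thallium influx via FluxOR fluorescence, kinetic imaging / Evaluation: B score of baseline-normalized fluorescence ratio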
# Kir21 inh = Kir2.1 (mouse) channel inhibition; HEK293-Kir2.1, FluxOR thallium flux fluorescence; hits give low values; 310,000 tested, 0.85% active; AID 1672; B-score at 10 µM; P35561;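 active means fluorescence ratio B-score at or below minus 3 SD of library scores, with starting-brightness B-score within 2 SD, cut at about -4.2 in these data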;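 further: channel flux triggered by added potassium and thallium sulfate stimulus; B-score of peak minus minimum fluorescence over baseline after thallium stimulus; more negative B-score means stronger Kir2.1 block with less thallium influx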
# KCNQ1 inh = blocks the human KCNQ1 potassium channel; CHO-K1 KCNQ1, FluxOR thallium flux fluorescence; hits give high values; 310,000 tested, 1.3% active; P51787; AID 2642; B-score at 10 µM;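 active means compounds whose thallium flux B-score, printed positive for inhibition, exceeds three library SD while starting fluorescence stays within three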;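 further: channel opened by potassium depolarization with thallium stimulus after 20 min compound exposure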
# KCNK9 block = human KCNK9 channel inhibition; Q9NPC2; HEK293 KCNK9, FluxOR thallium flux fluorescence; hits give low values; B-score at 10 µM; 310,000 tested, 1.2% active;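 active means ratio B-score over 3 SD below the library mean, with starting fluorescence within 5 SD of its mean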;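 further: negative B-score means less thallium flux so channel inhibition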
# KCNK9 block conf = human KCNK9 inhibitor confirmation; shares compounds with KCNK9 block; HEK293 KCNK9 cells, FluxOR thallium flux fluorescence; inhibition, % at 10 µM; 4,900 tested, 43% active;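 active means thallium signal inhibited by more than 5 SD of the compound-free buffer control wells, on both duplicate plates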;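 further: 0% = assay buffer control wells without compound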
# Kir21 sel = mouse Kir2.1 off-target activity of KCNK9 modulators; shares compounds with KCNK9 block; inhibition, % at 10 µM; 4,900 tested, 4% active; Kir2.1 cells, FluxOR thallium flux fluorescence;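 active means thallium signal drop more than 5 SD beyond the mean of the no-compound control wells, seen in both duplicate plates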;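 further: signal is fluorescence rise after thallium addition divided by baseline fluorescence; plate controls were assay buffer only for no effect and full block by chlorpromazine control for full effect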
# HEK293 Tl ctr = second check of KCNK9 modulator effects in non-induced HEK293 cells. inhibition, % at 10 µM. 4,900 tested, 40% active. shares compounds with KCNK9 block. FluxOR thallium flux;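 active means thallium signal drop beyond 5 SD of the untreated control mean, on both duplicate plates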;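 further: plate controls were buffer only IC0 wells for no effect and SID17386958 at its maximal inhibitory level for full effect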
# Numbers without * were called inactive; i = inactive; · = no result given; ! = repeats disagree.
SMILES,hERG protect,KCNK3 inh,KCNQ1 pot,Kir21 inh,KCNQ1 inh,KCNK9 block,KCNK9 block conf,Kir21 sel,HEK293 Tl ctr
COC(=O)c1ccccc1N/C=C/C(=O)c1ccc(Br)cc1,-3.6,i,i,-1.8,i,-12.2*,43.0%*,i,38.5%*
CCc1nnc(NC(=O)c2ccc(F)c(S(=O)(=O)N3CCCCC3)c2)s1,-6.2,i,i,0.54,i,i,·,·,·
CC(=O)c1cc2c(cc1NC(=O)CN1CCC(Cc3ccccc3)CC1)OCO2,-10.9,i,i,1.71,i,i,i,i,i
O=C(NNC(=O)c1ccccc1-n1cccc1)c1ccc(Cl)cc1,-9.6,i,i,0.16,i,i,·,·,·
CC1Cc2ccccc2N1C(=O)c1ccc(N2CCCCC2)c([N+](=O)[O-])c1 (stereo not drawn),-12.6,i,i,-0.16,i,-11.2*,49.0%*,i,25.0%*
CCCCN1C(=S)NC[C@@H]1c1ccccc1,-5.7,i,i,-0.49,i,i,·,·,·
CCOc1ccc(Cc2c(Cl)nc(SC)nc2OC)cc1,-12.6,i,i,1.82,i,i,i,i,25.5%*
Cc1ccc(NC(=O)NCc2ccccn2)c(C)c1,-8.5,i,i,-0.26,i,i,·,·,·
COC(=O)c1cn(C(=O)c2ccc(C)cc2C)c2ccccc12,-12.2,i,i,-0.31,i,i,i,i,31.5%*
CC(NC(=O)/C(C#N)=C/c1cn(-c2ccccc2)nc1-c1ccc(F)cc1)c1ccccc1 (stereo not drawn),-6.2,i,i,-0.31,i,i,i,i,i
Cc1cc(OCCn2nc(C(=O)O)c3ccccc3c2=O)ccc1C(C)C,-9.3,i,i,-0.28,i,i,i,i,i
CCc1nnc(NC(=O)C(NC(=O)c2ccccc2Cl)C(C)C)s1 (stereo not drawn),-8.1,i,i,0.96,i,i,·,·,·
Cc1ccc(S(=O)(=O)NCC(C)n2nc(C)cc2C)cc1 (stereo not drawn),0.6,i,i,-0.09,i,i,·,·,·
O=C1c2cccc(NCCCNCCO)c2C(=O)c2cccc(NCCCNCCO)c21,·,i,·,·,·,·,·,·,·
N#C/C(=C/c1ccc(OCc2ccc(C(=O)O)cc2)c(Br)c1)c1cccc(F)c1,-10.7,i,i,2.13,i,i,i,i,i
Cc1ccc(OCc2cc(C(=O)N3CCC(c4ccccc4Cl)C3)no2)cc1C (stereo not drawn),-4.9,i,i,0.31,i,i,i,i,i
COc1ccc(Cc2c(N)nc(C)nc2N)cc1,-14.3,i,i,0.18,i,i,·,·,·
COc1ccc(Cl)cc1NC(=O)CSc1nc(N2CCCCC2)nc(N2CCCCC2)n1,-2.3,i,i,-0.62,i,-10.9*,35.5%*,i,25.5%*
COc1ccc(NC(=O)CN(C)C(=O)c2cc(-c3ccccc3)nc3ccccc23)cc1,-13.5,i,i,-1.23,i,i,·,·,·
CCCCN(C)Cc1cc(=O)oc2cc3c(cc12)CCCC3,-2.9,i,i,0.36,i,i,i,i,i
c1cnc(SCCOc2cccc3ccccc23)nc1,-2.9,i,i,0.17,i,-9.91*,48.0%*,i,38.0%*
O=C(Nc1cccc(-c2nc3ccccc3s2)c1)c1cccs1,-14.9,i,i,1.04,i,-10.2*,49.0%*,i,25.5%*
Cc1nn(-c2ccccc2)c(Cl)c1/C=N/Nc1ccc(S(=O)(=O)Nc2ccccc2C(=O)O)cc1[N+](=O)[O-],-11.0,i,i,1.82,i,i,i,i,i
Cc1cc(C)n(CCCNC(=O)CCNS(=O)(=O)c2ccccc2C(F)(F)F)n1,-6.6,i,i,1.76,i,i,·,·,·
COc1ccc(S(=O)(=O)Cc2ccc(C(=O)N3CCN(c4cccc(C)c4)C(C)C3)o2)cc1 (stereo not drawn),-1.8,i,i,1.31,i,i,i,i,i
SMILES,hERG protect,KCNK3 inh,KCNQ1 pot,Kir21 inh,KCNQ1 inh,KCNK9 block,KCNK9 block conf,Kir21 sel,HEK293 Tl ctr
COc1ccc(Nc2cc(C)nc(N)n2)cc1,-5.6,i,i,-0.8,i,i,·,·,·
CN1CCN(S(=O)(=O)c2ccc(N(C)Cc3cccc(F)c3)nc2)CC1,·,i,·,·,·,·,·,·,·
Cc1ccc(NC(=O)CN2C(=O)S/C(=C\c3cc(C)n(-c4ccc(C(=O)O)cc4)c3C)C2=O)cc1,-11.9,i,i,0.75,i,i,i,i,i
O=C(CCNC(=O)c1ccc(Cl)cc1)NNC(=O)c1ccc(F)cc1,·,i,·,·,·,·,·,·,·
Cc1ccc(C(=O)NCCOc2ccc(Cl)cc2)cc1,-0.7,i,i,0.7,i,i,·,·,·
C#CCOc1ccc(CNC[C@H]2O[C@@H](n3cnc4c(N)ncnc43)[C@H](O)[C@@H]2O)cc1,·,i,·,·,·,·,·,·,·
CCCCN(C(=O)CCSc1ccc(F)cc1)c1c(N)n(Cc2ccccc2)c(=O)[nH]c1=O,-10.8,i,i,-1.06,i,i,·,·,·
Cc1ccc(NCc2nnc(SCc3ccc(C#N)cc3)n2Cc2ccco2)c(C)c1,-15.4,i,i,0.34,i,-18.9*,66.5%*,i,36.5%*
COc1ccc(-c2csc(NC(=O)c3ccc(S(=O)(=O)N4CCc5ccccc5C4)cc3)n2)cc1,-14.8,i,i,-0.27,i,i,·,·,·
COc1ccc(/C=C/C(=O)c2ccccc2)cc1COc1ccc(F)cc1,-5.0,i,i,0.57,i,-12.8*,70.0%*,28.5%*,55.0%*
CC(=O)c1c(C)[nH]c(C(=O)COC(=O)COc2ccccc2F)c1C,·,i,·,·,·,·,·,·,·
CCCCN(C)C(=O)CSc1nc(NCc2ccc(OC)cc2)c2ccccc2n1,-12.1,i,i,-1.58,i,i,i,i,i
COc1ccc(Cl)cc1NC(=O)CSc1nc(N2CCOCC2)nc(N2CCOCC2)n1,-13.8,i,i,-0.07,i,i,·,·,·
